# Assay results: ChEMBL document CHEMBL2150885, “Dual anticoagulant/antiplatelet persulfated small molecules” (Eur J Med Chem, 2011)
# Activity calls are given as the source filed them. No cut-off for these calls is given here.
# What was measured:
# [1] = biological target: Antithrombin-III (Bos taurus) (UniProt P41361); assay: Inhibition of bovine antithrombin-3 at 1 x 10^-3 M
# Plasma [2] = assay: Anticoagulant activity in human plasma assessed as effect on APC level using CBS 42.46 as synthetic substrate at 1 x 10^-3 M; assay type: functional
# Method in brief: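 Compound in saline added to citrated human plasma. Protein C activated by a snake venom-derived activator; enzyme formed quantified by amidolytic activity on chromogenic substrate CBS 42.46. Calibration curve linear 3–150%; normal and pathological control plasmas verify accuracy. Compounds at 1 × 10⁻³ M.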
# Plasma [3] = assay: Anticoagulant activity in human plasma assessed as concentration required to double prothrombin time at 5 x 10^-3 M; assay type: functional, cell-free
# Method in brief: (§1)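 Pooled citrated human plasma; compounds in water (10% DMSO for some), final 5 × 10⁻³ to 0.05 × 10⁻³ M; heparin 0.1–10 UI/mL as reference. APTT, PT and TT measured on a coagulometer with commercial kits, clotting time in s. Duplicates repeated on three days (n = 6). Concentration doubling clotting time obtained by linear regression of each concentration-response curve.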
# [4] = Cytotoxicity against human A375-C5 cells at 1.5 x 10^-4 after 48 hrs; assay type: cell-based; settings: a375-c5, 48 h
# Plasma [5] = assay: Anticoagulant activity in human plasma assessed as effect on prothrombin level by PT clotting time with factor II deficient plasma at 1 x 10^-3 M
# [6] = biological target: Coagulation factor X (Homo sapiens) (UniProt P00742); assay: Inhibition of human factor 10a using CH3SO2-D-Leu-Gly-Arg-pNA, AcOH as substrate at 1 x 10^-3 M by chromogenic substrate hydrolysis assay
# Sequence of Coagulation factor X (Homo sapiens) (P00742 41-179 limits assumed): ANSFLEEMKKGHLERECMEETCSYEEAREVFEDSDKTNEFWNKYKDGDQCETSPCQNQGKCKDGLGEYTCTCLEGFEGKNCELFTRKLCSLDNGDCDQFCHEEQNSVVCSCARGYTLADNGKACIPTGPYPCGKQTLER
# Sequence of Coagulation factor X (Homo sapiens) (P00742 235-488 limits assumed): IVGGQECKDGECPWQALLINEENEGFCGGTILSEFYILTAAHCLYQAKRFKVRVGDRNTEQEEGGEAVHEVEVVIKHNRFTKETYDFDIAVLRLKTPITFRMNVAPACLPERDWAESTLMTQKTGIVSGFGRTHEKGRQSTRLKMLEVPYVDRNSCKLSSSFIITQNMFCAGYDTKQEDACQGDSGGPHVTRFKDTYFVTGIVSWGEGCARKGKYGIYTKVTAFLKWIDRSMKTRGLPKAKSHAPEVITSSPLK
# Method in brief: (§2)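 Chromogenic hydrolysis in 50 mM Tris/HCl pH 8.3, 227 mM NaCl, 0.1% BSA, with and without bovine antithrombin III (1 U/mL final). Human factor Xa 0.5 U/mL with CBS 31.39 […], or human thrombin 0.06 U/mL with Chromozym TH […]. Absorbance at 405 nm, enzyme-free blank subtracted; initial slope vs water control gives % inhibition. Compounds at 1 × 10⁻³ M; n = 6.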
# MCF7 = assay: Cytotoxicity against human ER-positive MCF7 cells at 1.5 x 10^-4 after 48 hrs; assay type: cell-based; settings: mcf7, 48 h
# Plasma [7] = assay: Anticoagulant activity in human plasma assessed as concentration required to double activated partial thromboplastin time; assay type: functional; method in brief: as §1
# [8] = biological target: Prothrombin (Homo sapiens) (UniProt P00734); assay: Inhibition of human thrombin using Tosyl-Gly-Pro-Arg-p-nitroaniline as substrate at 1 x 10^-3 M by chromogenic substrate hydrolysis assay; method in brief: as §2
# NCI-H460 = assay: Cytotoxicity against human NCI-H460 cells at 1.5 x 10^-4 after 48 hrs; assay type: cell-based; settings: nci-h460, 48 h
# Plasma [9] = assay: Anticoagulant activity in human plasma assessed as concentration required to double thrombin time at 5 x 10^-3 M; assay type: functional, cell-free; method in brief: as §1
# Plasma [10] = assay: Anticoagulant activity in human plasma assessed as concentration required to double prothrombin time; assay type: functional; method in brief: as §1
# Platelet [11] = assay: Antiplatelet activity against arachidonic acid-induced platelet aggregation in human blood at 6.25 x 10^-4 M measured for 6 mins by multiplate electrical impedance aggregometry; assay type: functional, cell-based
# Method in brief: (§3)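 Hirudin-anticoagulated (final […]) healthy-donor whole blood, used within 0.5–1 h. Compound in saline to final 6.25 × 10⁻⁴ M; saline control, acetylsalicylic acid 6.25 × 10⁻⁴ M reference. Blood mixed with saline at 37 °C for 180 s, then agonist at final TRAP-6 […], arachidonic acid 0.5 mM or ADP […]. Impedance recorded 6 min; AUC from mean of two curves, accepted if within 20%.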
# Platelet [12] = assay: Antiplatelet activity against thrombin receptor-activating peptide-6-induced platelet aggregation in human blood at 6.25 x 10^-4 M measured for 6 mins by multiplate electrical impedance aggregometry; assay type: functional, cell-based; method in brief: as §3
# Platelet [13] = assay: Antiplatelet activity against adenosine diphosphate-induced platelet aggregation in human blood at 6.25 x 10^-4 M measured for 6 mins by multiplate electrical impedance aggregometry; assay type: functional, cell-based; method in brief: as §3
# Sequence of Antithrombin-III (Bos taurus) (P41361 whole entry): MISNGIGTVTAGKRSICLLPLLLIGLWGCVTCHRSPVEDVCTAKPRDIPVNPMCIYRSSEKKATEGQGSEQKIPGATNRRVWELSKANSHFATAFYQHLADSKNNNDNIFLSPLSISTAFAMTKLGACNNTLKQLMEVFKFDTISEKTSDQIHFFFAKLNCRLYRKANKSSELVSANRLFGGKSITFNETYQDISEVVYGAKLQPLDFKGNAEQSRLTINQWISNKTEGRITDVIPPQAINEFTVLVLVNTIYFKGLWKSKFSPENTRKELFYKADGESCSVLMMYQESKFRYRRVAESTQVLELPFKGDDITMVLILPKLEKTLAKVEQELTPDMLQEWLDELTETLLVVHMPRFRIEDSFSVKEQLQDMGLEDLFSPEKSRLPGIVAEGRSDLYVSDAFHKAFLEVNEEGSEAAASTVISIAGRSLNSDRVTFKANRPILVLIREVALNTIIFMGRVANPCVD
inhibition [1],inhibition [6],inhibition [8],SMILES,Activity (Plasma [2]) [%],Activity (Plasma [3]),Activity [4],Activity (Plasma [5]) [%],Activity (MCF7),2aPTT (Plasma [7]),Activity (Plasma [7]),Activity (NCI-H460),Activity (Plasma [9]),2PT (Plasma [10]) [mM],Activity (Plasma [10]),AUC (Platelet [11]) [AU.min],AUC (Platelet [12]) [AU.min],AUC (Platelet [13]) [AU.min]
inactive,inactive,inactive,O=C(O)c1cc(OS(=O)(=O)[O-])c(OS(=O)(=O)[O-])c(OS(=O)(=O)[O-])c1.[Na+].[Na+].[Na+],101,inactive,Non-toxic,61.5,Non-toxic,1.96 mM,Dose-dependent effect,Non-toxic,inactive,–,–,–,–,–
inactive,inactive,inactive,Cc1cc(=O)oc2cc(O[C@@H]3O[C@H](COS(=O)(=O)[O-])[C@@H](OS(=O)(=O)[O-])[C@H](OS(=O)(=O)[O-])[C@H]3OS(=O)(=O)[O-])ccc12.[Na+].[Na+].[Na+].[Na+],97,–,Non-toxic,64.5,Non-toxic,1.18 mM,Dose-dependent effect,Non-toxic,inactive,> 5,Dose-dependent effect,–,–,–
–,–,–,CC(=O)Oc1ccccc1C(=O)O,–,–,–,–,–,–,–,–,–,–,–,230,–,–
–,–,–,O=c1oc2c(OS(=O)(=O)O)c(OS(=O)(=O)O)cc3c(=O)oc4c(OS(=O)(=O)O)c(OS(=O)(=O)O)cc1c4c23,–,inactive,–,–,–,–,–,–,inactive,–,–,–,–,–
inactive,inactive,inactive,O=C(/C=C/c1ccc(OS(=O)(=O)[O-])c(OS(=O)(=O)[O-])c1)O[C@@H]1C[C@](OS(=O)(=O)[O-])(C(=O)O)C[C@@H](OS(=O)(=O)[O-])[C@H]1OS(=O)(=O)[O-].[Na+].[Na+].[Na+].[Na+].[Na+] [CHLOROGENIC ACID PERSULFATE],95,inactive,–,82,–,3.66 mM,Dose-dependent effect,–,inactive,–,–,–,–,–
–,–,–,COc1ccc([C@@H]2CC(=O)c3c(O)cc(O[C@@H]4O[C@H](CO[C@@H]5O[C@@H](C)[C@H](OS(=O)(=O)[O-])[C@@H](OS(=O)(=O)[O-])[C@H]5OS(=O)(=O)[O-])[C@@H](OS(=O)(=O)[O-])[C@H](OS(=O)(=O)[O-])[C@H]4OS(=O)(=O)[O-])cc3O2)cc1O.[Na+].[Na+].[Na+].[Na+].[Na+].[Na+] [HEXASULFATED HESPERIDIN],85,–,Non-toxic,47.5,Non-toxic,4.13 ×10⁻⁴ M,–,Non-toxic,–,–,–,150,1200,150
inactive,inactive,inactive,O=S(=O)([O-])OCc1ccccc1O[C@@H]1O[C@H](COS(=O)(=O)[O-])[C@@H](OS(=O)(=O)[O-])[C@H](OS(=O)(=O)[O-])[C@H]1OS(=O)(=O)[O-].[Na+].[Na+].[Na+].[Na+].[Na+] [SALICIN PERSULFATE],93,–,Non-toxic,66,Non-toxic,0.899 mM,Dose-dependent effect,Non-toxic,inactive,> 5,Dose-dependent effect,–,–,–
